Experimental data as given in ChEMBL document CHEMBL2401686, “Synthesis of novel 1-[5-(4-methoxy-phenyl)-[1,3,4]oxadiazol-2-yl]-piperazine derivatives and evaluation of their in vivo anticonvulsant activity” (Eur J Med Chem, 2013).

How the values were obtained:
Rattus norvegicus [1] = test: Anticonvulsant activity in Wistar rat assessed as protection against maximal electroshock-induced seizure at 100 mg/kg, po administered 30 mins prior to test relative to control; format: functional
How it was run: (§1)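 Male Wistar rats, n = 6 per group; 100 mg/kg given orally as solution in 1% sodium carboxymethyl cellulose, 30 min before maximal electroshock; observed 2 min. E/F is extension phase (s)/flexion phase (s). % protection = (control − test)/control × 100 against vehicle control; phenytoin 100 mg/kg reference; mean values.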

Rattus norvegicus [2] = test: Anticonvulsant activity in Wistar rat maximal electroshock seizure model assessed as decrease in ratio of extension phase and flexion phase at 100 mg/kg, po administered 30 mins prior to test; format: functional; how it was run: as §1
Mus musculus [3] = test: Neurotoxicity in mouse assessed as inability to maintain equilibrium on rod at 100 mg/kg, po after 0.5 hrs by rotarod test relative to control; format: toxicity, organism-based; design: dose 100 mg/kg, route oral; details: in vivo
How it was run: (§2)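 Mice pre-trained on accelerating rotorod (10 rpm, rod diameter 3.2 cm), then dosed orally at 100 mg/kg. Neurotoxicity is failure to keep equilibrium on the rod for at least 1 min in each of three trials, checked at 0.5, 1, 2 and 4 h. Reported as animals showing neurotoxicity per number tested (n = 4); phenytoin standard.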

Mus musculus [4] = test: Neurotoxicity in mouse assessed as inability to maintain equilibrium on rod at 100 mg/kg, po after 1 hr by rotarod test relative to control; format: toxicity, organism-based; design: dose 100 mg/kg, route oral; details: in vivo; how it was run: as §2
Mus musculus [5] = test: Neurotoxicity in mouse assessed as inability to maintain equilibrium on rod at 100 mg/kg, po after 4 hrs by rotarod test relative to control; format: toxicity, organism-based; design: dose 100 mg/kg, route oral; details: in vivo; how it was run: as §2
Mus musculus [6] = test: Neurotoxicity in mouse assessed as inability to maintain equilibrium on rod at 100 mg/kg, po after 2 hrs by rotarod test relative to control; format: toxicity, organism-based; design: dose 100 mg/kg, route oral; details: in vivo; how it was run: as §2

Row | Structure (SMILES) | Activity (Rattus norvegicus [1]) | Ratio (Rattus norvegicus [2]) | Activity (Mus musculus [3]) | Activity (Mus musculus [4]) | Activity (Mus musculus [5]) | Activity (Mus musculus [6])
1 | COc1ccc(-c2nnc(N3CCN(S(=O)(=O)c4ccc(Br)c(C)c4)CC3)o2)cc1 | 52.42% | 6.29 | 0% | 0% | 0% | 0%
2 | COc1ccc(-c2nnc(N3CCN(S(=O)(=O)c4ccc(-c5ccccc5)cc4)CC3)o2)cc1 | 23.34% | 7.11 | 0% | 0% | 0% | 0%
3 | COc1ccc(-c2nnc(N3CCN(S(=O)(=O)c4ccc(C#N)cc4)CC3)o2)cc1 | 42.4% | 6.34 | 0% | 0% | 0% | 0%
4 | COc1ccc(-c2nnc(N3CCN(S(=O)(=O)c4ccc(C(F)(F)F)cc4[N+](=O)[O-])CC3)o2)cc1 | 77.64% | 1.91 |  |  |  | 
5 | COc1ccc(-c2nnc(N3CCN(S(=O)(=O)c4ccc(Oc5ccccc5)cc4)CC3)o2)cc1 | 74.31% | 1.96 | 0% | 0% | 0% | 0%
6 | COc1ccc(-c2nnc(N3CCN(S(=O)(=O)c4cc(Cl)sc4Cl)CC3)o2)cc1 | 73.47% | 2.11 | 0% | 0% | 0% | 0%
7 | COc1ccc(-c2nnc(N3CCN(S(=O)(=O)c4ccc5ccccc5c4)CC3)o2)cc1 | 31.54% | 6.96 | 0% | 0% | 25% | 25%
8 | COc1ccc(-c2nnc(N3CCN(S(=O)(=O)c4c(C)noc4C)CC3)o2)cc1 | 71.25% | 2.34 | 0% | 0% | 0% | 0%
9 | COc1ccc(-c2nnc(N3CCN(S(=O)(=O)c4ccc(C(C)(C)C)cc4)CC3)o2)cc1 | 17.32% | 7.64 | 0% | 0% | 0% | 0%
10 | COc1ccc(-c2nnc(N3CCN(S(=O)(=O)c4ccccc4[N+](=O)[O-])CC3)o2)cc1 | 59.64% | 5.49 | 0% | 0% | 0% | 0%
11 | COc1ccc(-c2nnc(N3CCN(S(=O)(=O)c4cccc(C(F)(F)F)c4)CC3)o2)cc1 | 53.01% | 6.11 | 0% | 0% | 0% | 0%
12 | COc1ccc(-c2nnc(N3CCN(S(C)(=O)=O)CC3)o2)cc1 | 10.63% | 8.15 | 0% | 0% | 25% | 25%
13 | COc1ccc(-c2nnc(N3CCN(S(=O)(=O)c4ccc(C)cc4)CC3)o2)cc1 | 17.03% | 7.68 | 0% | 0% | 25% | 25%
14 | COc1ccc(-c2nnc(N3CCN(S(=O)(=O)c4ccc(Br)cc4)CC3)o2)cc1 | 50.79% | 6.51 | 0% | 0% | 0% | 0%
15 | COc1ccc(-c2nnc(N3CCN(S(=O)(=O)c4ccc(I)cc4)CC3)o2)cc1 | 50.43% | 6.57 | 0% | 0% | 0% | 0%
16 | O=C1NC(=O)C(c2ccccc2)(c2ccccc2)N1 [PHENYTOIN] | 75.88% | 1.98 | 0% | 0% | 0% | 0%
